In the library only some 2% were active in any assay of this set; here they are far more common.
ARNT TACC3 PPI = disruptors of ARNT/TACC3 protein interaction, primary screen, biochemical, AlphaScreen, single concentration; Transforming acidic coiled-coil-containing protein 3 (Homo sapiens), Q9Y6A5; AlphaScreen His-ARNT PAS-B/GST-TACC3 binding, luminescence; TACC3 fragment carries E629A point mutation; inhibition, % at 9.99 µM; 390,000 tested, 0.66% active;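 active = mean inhibition of replicates at least 50% and at least half of replicates each reaching 50%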;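 also: 0% = complete ARNT plus TACC3 wells and 100% = ARNT alone without TACC3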
AI-2 QS modul = Vibrio harveyi AI-2 quorum sensing modulators, primary screen, JMH597 strain, luminescence/OD600 ratio | AID 2094, 2009 | activity change, % at 7.5 µM | 300,000 tested, 0.4% active | Vibrio harveyi JMH597 AI-2 luminescence/OD600 ratio, 9 h; stronger effect = lower value; strain lacks LuxN and CqsS sensors; 0 = neutral-control median; in the data active = activity change below about -75%, passing the limit was not always enough;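 also: luminescence divided by OD600 gain over 9 h not by final OD600 alone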
HIF activator = HIF pathway transcriptional activators, primary screen, cell-based, U2OS HRE-luciferase, luminescence | U2OS HRE-luciferase reporter; normalized: DMSO 0%, desferrioxamine 100% | 300,000 tested, 0.32% active | AID 1910, 2009 | activation, % at 7.5 µM (by protocol);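 active = mean activation of at least 10% of the iron chelator positive control signal, with at least half of replicates also reaching 10%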
T cruzi repl = inhibitors of intracellular T. cruzi growth, primary screen, luminescence, NIH3T3 host cells; T. cruzi beta-gal in NIH3T3, 90 h; inhibition, % (no concentration beside the values); 300,000 tested, 1.4% active; AID 1885, 2009;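 active = mean inhibition across valid replicates above about 55%, limit read from the data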;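 also: signal also drops with host cell toxicity which is not excluded here; 0% = plate median of DMSO wells and 100% = zero luminescence signal; higher percent means less beta-gal luminescence so fewer parasites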
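assay system = mouse NIH/3T3 fibroblasts infected with β-gal-expressing T. cruzi Tulahuen C4 | input = 5,000 NIH/3T3 host cells per well | buffer or medium = DMEM plus 2% FBS | timing = 3 h host attachment, then at least 90 h co-culture | measured by = GalScreen luminescence, 60 min | evaluation = luminescence reflecting intracellular parasite burden, expressed as percent inhibition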
Starred values were filed as active, the others as inactive; . = no result given; + = active, no number.

SMILES	ARNT TACC3 PPI	AI-2 QS modul	HIF activator	T cruzi repl
CC(C)NC(=O)N[C@@H]1CC[C@@H](CCn2cc(-c3ccc(F)cc3)nn2)O[C@H]1CO	7.6	.	.	.
CCCC(=O)NC1=C(Cl)C(=O)c2ccccc2C1=O	24.5*	.	.	.
CC=Cc1ccc2n(c1=O)C[C@H]1[C@H](CO)[C@@H](C(=O)NCC3CC3)[C@@H]2N1Cc1ccccc1F (mixture of isomers)	11.5	.	.	.
C/C(=N\OC(=O)NC1CCCCC1)c1sc(-c2ccccc2)nc1C	-7.1	30.8	1.4	58.0*
CCn1nc(C(=O)OCC(=O)NC(C)C)c2ccccc2c1=O	-4.7	9.8	37.8*	-3.6
CN(C)c1ccc(-c2noc(C3CCN(S(=O)(=O)c4cccc(Cl)c4)CC3)n2)cc1	-9.0	20.3	.	.
C=CCN(C(=O)CCc1ccccc1OC)c1nc(-c2ccc(S(C)(=O)=O)cc2)cs1	0.3	14.1	-34.3	66.2*
c1ccc(-c2ccc(OCCCNC3CCCC3)cc2)cc1	.	-1.8	-0.7	59.7*
Cc1ccccc1N=Nc1ccc(O)c2ncccc12	-4.5	41.4	38.1*	42.3
CC(C)C[C@@H](C(=O)NC1CCN(Cc2ccccc2)CC1)N1C(=O)N2CCc3c([nH]c4ccccc34)[C@@]2(C)C1=O	-8.2	2.5	-0.7	65.0*
COCC(=O)Nc1ccc2c(c1)OC[C@@H](C)N(C(=O)Cc1cccnc1)C[C@@H](C)[C@H](OC)CN(C)C2=O	0.8	.	.	.
CCOCCCNC(=O)CN1C(=O)COc2ccc(S(=O)(=O)N3CCCCCC3)cc21	-1.9	27.0	0.6	-1.3
COc1cc(/C=N/NC(=O)c2ccc(Cn3cc([N+](=O)[O-])cn3)o2)cc(Br)c1O	-15.4	10.2	0.1	1.5
COc1cc(/C=C(\C#N)c2nc3ccccc3[nH]2)ccc1Oc1ccc([N+](=O)[O-])cn1	-17.5	15.7	0.6	61.6*
C[C@@H]1CN([C@@H](C)CO)C(=O)c2cc(NC(=O)C3CCCCC3)ccc2O[C@H]1CN(C)Cc1ccccc1	-4.5	.	.	.
Cc1cccc(N2CCN(C(=S)Nc3ccc4nc(N5CCN(C)CC5)cc(C)c4c3)CC2)c1C	-2.1	9.4	0.2	64.9*
C[C@H]1CN([C@@H](C)CO)S(=O)(=O)c2ccc(C#Cc3ccccn3)cc2O[C@H]1CN(C)C(=O)C1CC1	26.0	.	.	.
Cc1ccc(S(=O)(=O)NCC[C@H]2CC[C@@H](NC(=O)Nc3cccc(F)c3)[C@@H](CO)O2)cc1	-4.9	.	.	.
C[C@@H]1CN([C@H](C)CO)C(=O)c2cc(NC(=O)C3CC3)ccc2O[C@H]1CN(C)S(=O)(=O)c1cn(C)cn1	-14.8	.	.	.
C[C@H]1CN([C@@H](C)CO)C(=O)c2cc(NC(=O)C3CC3)ccc2O[C@H]1CN(C)Cc1ccncc1	-3.1	.	.	.
CC(C)NC(=O)Nc1ccc2c(c1)CC(=O)N([C@@H](C)CO)C[C@@H](C)[C@@H](CN(C)Cc1ccc(Oc3ccccc3)cc1)O2	+	.	.	.
Nc1[nH]c(=O)nc(Nc2ccccc2)c1N=O	27.7*	12.3	-0.1	0.4
COc1cccc(S(=O)(=O)N[C@H]2C=C[C@@H](CC(=O)NC3CCC3)O[C@@H]2CO)c1	-5.9	.	.	.
Cc1noc(C)c1S(=O)(=O)N(C)C[C@@H]1Oc2ccc(NC(=O)Nc3ccc(C(F)(F)F)cc3)cc2CC(=O)N([C@@H](C)CO)C[C@H]1C	3.6	.	.	.
CCOc1cc(CNc2ccc(N3CCCCC3)cc2)cc(Br)c1OCC(=O)NC(C)(C)C	4.5	22.4	-1.1	57.7*
SMILES	ARNT TACC3 PPI	AI-2 QS modul	HIF activator	T cruzi repl
Cc1cccc(C(=O)c2cn[nH]c2-c2ccc(C)cc2O)c1	-2.0	27.7	-7.0	-2.0
C[C@@H]1CCCCO[C@H](CN(C)C(=O)C2CCCCC2)[C@@H](C)CN([C@H](C)CO)C(=O)c2cc(NC(=O)Nc3ccc(C(F)(F)F)cc3)ccc2O1	-3.7	.	.	.
O=C(N/N=C\c1ccc(F)cc1)c1ccc(Cn2cc(Br)c([N+](=O)[O-])n2)o1	.	37.0	-17.7	61.4*
O=C(Nc1ccc(F)cc1)Nc1ccc2c(c1)[C@H]1C[C@@H](CC(=O)N3CCCCC3)O[C@@H](CO)[C@H]1O2	-3.7	.	.	.
O=C(N/N=C/c1ccncc1)c1ccncc1	-15.1	.	.	.
Cn1c(CO)nc2c3ccccc3ccc21	-1.8	7.9	35.7*	-15.7
CN1CCN(CC(C)(C)NS(=O)(=O)c2ccc(Cl)cc2)CC1	2.3	10.7	-0.3	70.1*
O=C(c1ccccn1)N1C[C@H]2[C@@H](c3ccccc31)[C@@H](CO)N2C(=O)CC1CC1	45.1*	.	.	.
CN1CCN(c2ccc(S(=O)(=O)N3CCCCC3)cc2NC(=O)COc2ccc([N+](=O)[O-])cc2)CC1	1.9	15.5	0.3	58.1*
Cc1c(C(=O)NCc2ccc3c(c2)OCO3)oc2ccc(S(=O)(=O)N3CCCCCC3)cc12	2.1	6.3	-0.6	55.4*
Oc1ccc(/C=N/Nc2ccnc3cc(Cl)ccc23)c(O)c1	-6.2	-3.0	1.9	-20.5
Cc1ccc(CCC(=O)Nc2ccc(Br)cc2)o1	-1.6	-88.0*	1.8	-12.4
Oc1ccc2ccccc2c1N=Nc1ccccn1	23.3	22.6	33.5*	55.0*
CN1CCN(C(c2ccc(Cl)cc2)c2cc(Cl)c3cccnc3c2O)CC1 (stereo not given)	12.4	-121.9*	4.8	44.5
Cc1cccc(-n2cnc(C(=O)NNC(=S)Nc3ccc(Cl)cc3)c2)n1	66.7*	2.0	0.0	16.1
COc1ccc(OCCNC2CCCC2)cc1	-3.3	25.8	0.2	11.0
CCOCCCn1c(=N)c(C(=O)NCc2ccc3c(c2)OCO3)cc2c(=O)n3cccc(C)c3nc21	3.8	27.3	-0.3	58.1*
Oc1c(C(c2ccccc2)N2CCOCC2)ccc2ccccc12 (stereo not given)	-0.9	.	.	.
CCc1ccc(OCC(=O)NNC(=S)NC(=O)C2CC2)c(Br)c1	4.2	-85.0*	.	.
Cc1noc(C)c1NC(=O)N(C)C[C@@H]1OCCCC[C@@H](C)Oc2ccc(NS(C)(=O)=O)cc2C(=O)N([C@H](C)CO)C[C@H]1C	14.7	.	.	.
O=C(c1ccc([N+](=O)[O-])o1)N1CCN(c2nc3c(Cl)cccc3s2)CC1	2.7	-0.5	0.1	58.8*
CC(=O)N1[C@@H]2Cn3c(ccc(-c4cccnc4)c3=O)[C@H]1[C@@H](C(=O)N1CCc3ccccc3C1)[C@@H]2CO	-6.5	.	.	.
CC(=O)Nc1ccc(C(=O)Cn2nnc3ccccc3c2=O)cc1	-0.5	19.2	0.9	-6.1
C[C@@H]1CCCCO[C@H](CN(C)C(=O)C2CCCCC2)[C@@H](C)CN([C@@H](C)CO)C(=O)c2cc(NC(=O)Nc3cccc4ccccc34)ccc2O1	19.3	.	.	.
